Our source for the Fold change, IC50 and Activity values is ChEMBL document CHEMBL1144697, “9-cyano-1-azapaullone (cazpaullone), a glycogen synthase kinase-3 (GSK-3) inhibitor activating pancreatic beta cell protection and replication” (J Med Chem, 2008).

Calls of active or inactive are those of the source. The rule behind the calls is not given here.

A short description of assay [1]: Activation of Pax4 RNA expression in rat beta cells at 2 uM after 4 hrs relative to control. As to conditions: Pancreatic beta cell. The class given is functional, cell-based. Summed up: (§1)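 Primary rat islets exposed to compound for 4 h. Pax4 and cyclophilin B expression measured by qRT-PCR as fold change versus vehicle-treated control (set to 1). Triplicates, mean ± SD.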

Assay [2] is described as follows: Activation of cyclophilin B gene expression in rat beta cells at 2 uM after 4 hrs relative to control. The class given is functional, cell-based. As to conditions: Pancreatic beta cell. The method in brief:
as §1

The target in assay [3] is Glycogen synthase kinase-3 (Homo sapiens, UniProt P49840+P49841). The assay can be described thus: Inhibition of GSK3alpha/beta in pig brain. Set-up: species or system Sus scrofa. As to conditions: target entry is the homologue from another species.
Assay [4] addresses Cyclin-dependent kinase 5/CDK5 activator 1 (Homo sapiens, UniProt Q00535). In words: Inhibition of recombinant CDK5/p25 expressed in Escherichia coli.
Assay [5] is described as follows: Inhibition of starfish CDK1/cyclin B. Set-up: species or system Asteroidea. The method in brief: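 Kinase inhibition assays at 15 µM final ATP, run in triplicate.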
Assay [6] has as its system SH-SY5Y. In words: Inhibition of GSK3 in human SHSY5Y cells assessed as beta-casein phosphorylation level in presence of MG132. As to conditions: in the assay text read “beta-catenin” for “beta-casein”. The class given is cell-based. The method in brief:
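Nearly confluent SH-SY5Y cells in DMEM with 10% FCS were co-treated with compound across a concentration range plus 2 µM MG132, DMSO ≤1% final. Phospho-β-catenin (Ser33/Ser37/Thr41) measured by ELISA and expressed as % of cells given MG132 alone (100%).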

In assay [7] the test system is INS-1E. The assay can be described thus: Protection against glucose and palmitate-induced toxicity in rat INS-1E cells after 24 hrs. Type of assay: functional, cell-based. The method in brief:
(§2)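 INS-1E cells treated with compound over a concentration range, with or without 0.3 mM BSA-coupled palmitate plus 25 mM glucose for 24 h. Viability/metabolic activity measured as an indirect readout of mitochondrial energy production. At least four wells per point; representative of ≥3 independent studies.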

The test system of assay [8] is INS-1E. In words: Protection against glucose and palmitate-induced toxicity in rat INS-1E cells at 0.3 uM after 24 hrs. Type of assay: functional, cell-based. Summed up: as §2
In assay [9] the test system is INS-1E. The assay can be described thus: Protection against glucose and palmitate-induced toxicity in rat INS-1E cells at 2 uM after 24 hrs. Type of assay: functional, cell-based. Summed up: as §2
Assay [10] has as its system INS-1E. In words: Suppression of metabolic activity in rat INS-1E cells at 1 uM. Type of assay: functional, cell-based. The method in brief:
as §2

The test system of assay [11] is INS-1E. The assay can be described thus: Inhibition of glucose and palmitate-induced apoptosis in rat INS-1E cells by DNA fragmentation assay. The class given is functional, cell-based. The method in brief:
(§3)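 INS-1E cells preincubated 1 h with compound (µM), then exposed to toxic high glucose/palmitate for 24 h. Apoptosis read as cytosolic DNA fragments or caspase activity, as fold change versus untreated control ± SD. At least four wells per point; Student's t test against glucose/palmitate alone.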

The test system of assay [12] is INS-1E. In words: Inhibition of glucose and palmitate-induced apoptosis in rat INS-1E cells by caspase activity assay. The class given is functional, cell-based. Summed up:
as §3

Assay [13] is described as follows: Inhibition of glucose and palmitate-induced apoptosis in rat INS-1E cells at 2 uM by DNA fragmentation assay. The class given is functional. Set-up: scale not given: the % may be the effect or the level left. Summed up:
as §3

A short description of assay [14]: Inhibition of glucose and palmitate-induced apoptosis in rat INS-1E cells at 2 uM by caspase activity assay. The class given is functional. Set-up: scale not given: the % may be the effect or the level left. Summed up:
as §3

In assay [15] the test system is INS-1E. The assay can be described thus: Stimulation of rat INS-1E cell replication assessed as BrdU incorporation. The class given is functional, cell-based. The method in brief:
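INS-1E cells exposed to compound at various concentrations for 24 h. Replication measured as BrdU incorporation, given as fold increase versus untreated cells ± SD. At least four wells per point, two independent studies, Student's t test.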

The test system of assay [16] is Pancreatic beta cell. The assay can be described thus: Stimulation of rat primary beta cell replication at 0.5 uM. The class given is functional. The method in brief: (§4)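 Isolated rat islets incubated with compound for 72 h, then disaggregated and spotted onto slides. Cells double-immunostained for C-peptide and Ki-67. Replication scored as % Ki-67+ among C-peptide+ cells, compared with untreated islets.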

Assay [17] concerns Pancreatic beta cell. The assay can be described thus: Stimulation of rat primary beta cell replication at 2 uM. Type of assay: functional. Summed up: as §4
Assay [18] is described as follows: Activation of Pax4 RNA expression in rat INS-1E cells at 1 uM after 4 hrs relative to control. The class given is functional, cell-based. Summed up: (§5)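 Compound added to INS-1E cells for 4 h or 24 h. Pax4 and cyclophilin B transcripts quantified by qRT-PCR. Reported as fold change versus vehicle-treated control, with the control level set to 1. Mean of triplicates ± SD.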

Assay [19] in a line: Activation of Pax4 RNA expression in rat INS-1E cells at 1 uM after 24 hrs relative to control. Type of assay: functional, cell-based. The method in brief:
as §5

Assay [20] is described as follows: Activation of cyclophilin B gene expression in rat INS-1E cells at 1 uM after 4 hrs relative to control. The class given is functional, cell-based. The method in brief:
as §5

A short description of assay [21]: Activation of cyclophilin B gene expression in rat INS-1E cells at 1 uM after 24 hrs relative to control. Type of assay: functional, cell-based. The method in brief:
as §5

Sequence of Cyclin-dependent kinase 5/CDK5 activator 1 (Q00535 whole entry): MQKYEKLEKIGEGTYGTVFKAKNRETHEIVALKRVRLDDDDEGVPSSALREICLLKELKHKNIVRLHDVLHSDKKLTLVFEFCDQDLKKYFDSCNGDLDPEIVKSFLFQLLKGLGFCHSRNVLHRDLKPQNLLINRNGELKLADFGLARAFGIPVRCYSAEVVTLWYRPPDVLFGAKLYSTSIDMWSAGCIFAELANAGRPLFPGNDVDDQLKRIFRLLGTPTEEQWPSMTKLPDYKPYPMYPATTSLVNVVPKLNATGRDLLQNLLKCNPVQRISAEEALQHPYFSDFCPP
Sequence of Cyclin-dependent kinase 5/CDK5 activator 1 (Q15078 whole entry, further chain): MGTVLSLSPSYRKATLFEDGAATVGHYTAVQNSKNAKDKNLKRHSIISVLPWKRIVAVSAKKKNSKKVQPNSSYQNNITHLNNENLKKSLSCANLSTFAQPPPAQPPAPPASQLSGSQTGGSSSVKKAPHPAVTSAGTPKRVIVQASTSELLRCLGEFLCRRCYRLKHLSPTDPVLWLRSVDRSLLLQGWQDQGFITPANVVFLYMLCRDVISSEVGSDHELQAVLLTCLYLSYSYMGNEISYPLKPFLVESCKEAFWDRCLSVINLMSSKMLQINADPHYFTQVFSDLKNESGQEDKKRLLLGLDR

Turning to `N#Cc1ccc2[nH]c3c(c2c1)CC(=O)Nc1cccnc1-3` [CAZPAULLONE], the Fold change in assay [1] came out at 2.4; in [2], 0.73; in [18], 4.87; in assay [19], 0.56; in assay [20] it was 1.11; in assay [21], 1.42. The IC50 in assay [3] was 8 nM; in assay [4] it was 300 nM; in [5] it was 500 nM. The Activity result in assay [6] is “Dose-dependent effect”; in assay [13], above 50%; in assay [14], above 50%; in [15], “Dose-dependent effect”; in [16], 2.5. Moreover, the outcome in assay [7], in assay [8], in assay [9], in [10], in assay [11] and in assay [12] was Active. Besides, the outcome in assay [17] was inactive.
